# From ChEMBL document CHEMBL4819017 (Eur J Med Chem, 2021)
# Biological target: Cytochrome P450 3A4 (Homo sapiens, UniProt P08684)
# Assay: Inhibition of CYP3A4 (unknown origin) using Luciferin-PPXE as substrate at 10 uM preincubated with enzyme and substrate for 5 mins followed by addition of NADPH regeneration system and measured after 60 mins by luminescence method
# Format: ADME
# Details: not given
# How it was run: (§1)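 P450-Glo luminescence assays with these substrates: Luciferin-ME (CYP1A2), Luciferin-PPXE (CYP3A4), Luciferin-H (CYP2C9), LuciferinH-EG (CYP2C19), Luciferin-ME-EG (CYP2D6). Compounds run in 1/3 serial dilutions from 10 µM in 0.5% DMSO with enzyme and substrate. After 5 min preincubation, NADPH regeneration reagent added; 60 min at 37 °C, then detection reagent for 30 min. Background subtracted.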
# Sequence of Cytochrome P450 3A4 (P08684 whole entry): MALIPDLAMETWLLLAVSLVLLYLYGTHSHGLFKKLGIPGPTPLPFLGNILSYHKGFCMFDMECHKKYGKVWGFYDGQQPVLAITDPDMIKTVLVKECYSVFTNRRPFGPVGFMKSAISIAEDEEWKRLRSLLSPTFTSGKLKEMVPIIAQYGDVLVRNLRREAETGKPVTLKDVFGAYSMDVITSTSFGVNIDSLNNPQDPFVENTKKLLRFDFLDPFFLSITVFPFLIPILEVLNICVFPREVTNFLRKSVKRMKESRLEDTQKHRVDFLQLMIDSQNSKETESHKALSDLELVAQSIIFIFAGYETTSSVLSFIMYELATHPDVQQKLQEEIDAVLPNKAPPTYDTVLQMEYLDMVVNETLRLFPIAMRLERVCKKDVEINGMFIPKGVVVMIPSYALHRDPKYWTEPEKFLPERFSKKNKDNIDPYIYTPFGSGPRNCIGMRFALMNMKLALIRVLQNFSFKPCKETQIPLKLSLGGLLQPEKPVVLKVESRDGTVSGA
row,Structure (SMILES),IC50
1,COc1ncc2cc1NS(=O)(=O)c1cccc(c1)C(=O)NCc1cncc(c1)-c1ncnc3ccc-2cc13,> 30 µM
2,COc1ncc2cc1NS(=O)(=O)c1cccc(c1)C(=O)NCc1cccc(c1)-c1ncnc3ccc-2cc13,> 30 µM

# System: not listed separately
# Assay: Metabolic stability in rat liver microsomes assessed as parent compound remaining in presence of NADPH regenerating system at 0.5 uM measured after 15 mins by LC-MS/MS analysis
# Format: ADME, Microsome
# Details: read-out: Stabilty
# How it was run: (§2)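 Human, mouse or rat liver microsomes at 0.5 mg/ml protein with compound at 0.5 µM and NADPH-regenerating system, 37 °C with shaking. Control wells contain 0.1 M potassium phosphate instead of the regenerating system. Reaction stopped with acetonitrile/0.1% formic acid, centrifuged, supernatant analyzed by LC-MS/MS. Result is percent parent compound remaining.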
row,Structure (SMILES),"remaining at 0.25 h, 0.5 µM"
1,COc1ncc2cc1NS(=O)(=O)c1cccc(c1)C(=O)NCc1cncc(c1)-c1ncnc3ccc-2cc13,86%
2,COc1ncc2cc1NS(=O)(=O)c1cccc(c1)C(=O)NCc1cccc(c1)-c1ncnc3ccc-2cc13,91%

# Biological target: Serine/threonine-protein kinase mTOR (Homo sapiens, UniProt P42345)
# Assay: Inhibition of recombinant human GST tagged mTOR (1360 to 2549 residues) expressed in baculovirus expression system measured by LanthaScreen assay
# Details: not given
# How it was run: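 mTOR inhibition measured by LanthaScreen assay; IC50 values average two independent experiments.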
row,Structure (SMILES),IC50
1,COc1ncc2cc1NS(=O)(=O)c1cccc(c1)C(=O)NCc1cncc(c1)-c1ncnc3sc-2cc13,0.0399 µM
2,COc1ncc2cc1NS(=O)(=O)c1cccc(c1)C(=O)NCc1cncc(c1)-c1ncnc3ccc-2cc13,0.0049 µM

# System: not listed separately
# Assay: AUC(infinity) in BALB/c mouse at 10 mg/kg, po measured for 8 hrs
# Format: ADME, organism-based
# Parameters: route oral, time 8 hrs, dose 10 mg/kg
# Details: in vivo
# How it was run: (§3)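 BALB/c mice dosed I.V. or P.O. at the stated dose; plasma levels followed for 8 h. Parameters from noncompartmental analysis: AUC (h.ng/ml), T1/2 (h), Cl (L/h/Kg), Vd (L/Kg), Cmax (ng/ml), Tmax (h).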
row,Structure (SMILES),AUC(0-inf)
1,COc1ncc2cc1NS(=O)(=O)c1cccc(c1)C(=O)NCc1cncc(c1)-c1ncnc3ccc-2cc13,8760 ng·h/mL

# Biological target: Cytochrome P450 2C19 (Homo sapiens, UniProt P33261)
# Sequence (P33261 whole entry): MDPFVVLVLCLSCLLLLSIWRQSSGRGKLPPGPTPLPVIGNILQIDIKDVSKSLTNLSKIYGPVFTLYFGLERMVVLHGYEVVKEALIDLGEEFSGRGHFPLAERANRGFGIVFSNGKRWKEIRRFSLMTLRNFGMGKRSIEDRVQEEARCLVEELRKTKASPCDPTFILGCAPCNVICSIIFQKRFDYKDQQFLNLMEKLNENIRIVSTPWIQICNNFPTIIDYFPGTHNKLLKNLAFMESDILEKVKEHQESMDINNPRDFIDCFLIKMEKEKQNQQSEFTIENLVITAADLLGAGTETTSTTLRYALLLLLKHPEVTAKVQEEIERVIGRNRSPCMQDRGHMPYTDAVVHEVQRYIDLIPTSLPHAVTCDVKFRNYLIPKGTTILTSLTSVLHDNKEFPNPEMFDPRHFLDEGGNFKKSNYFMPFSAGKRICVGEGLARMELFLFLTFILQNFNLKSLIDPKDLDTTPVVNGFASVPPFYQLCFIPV
# Assay: Inhibition of CYP2C19 (unknown origin) using LuciferinH-EG as substrate at 10 uM preincubated with enzyme and substrate for 5 mins followed by addition of NADPH regeneration system and measured after 60 mins by luminescence method
# Format: ADME
# Details: not given
# How it was run: as §1
row,Structure (SMILES),IC50
1,COc1ncc2cc1NS(=O)(=O)c1cccc(c1)C(=O)NCc1cncc(c1)-c1ncnc3ccc-2cc13,> 30 µM
2,COc1ncc2cc1NS(=O)(=O)c1cccc(c1)C(=O)NCc1cccc(c1)-c1ncnc3ccc-2cc13,> 30 µM

# System: not listed separately
# Assay: AUC (infinity) in BALB/c mouse at 5 mg/kg, iv measured for 8 hrs
# Format: ADME, organism-based
# Parameters: route intravenous, dose 5 mg/kg, time 8 hrs
# Details: in vivo
# How it was run: as §3
row,Structure (SMILES),AUC(0-inf)
1,COc1ncc2cc1NS(=O)(=O)c1cccc(c1)C(=O)NCc1cncc(c1)-c1ncnc3ccc-2cc13,9200 ng·h/mL

# System: not listed separately
# Assay: Cmax in BALB/c mouse at 10 mg/kg, po measured for 8 hrs
# Format: ADME, organism-based
# Parameters: route oral, dose 10 mg/kg, time 8 hrs
# Details: in vivo
# How it was run: as §3
row,Structure (SMILES),Cmax
1,COc1ncc2cc1NS(=O)(=O)c1cccc(c1)C(=O)NCc1cncc(c1)-c1ncnc3ccc-2cc13,1270 ng/mL

# Biological target: Cytochrome P450 2D6 (Homo sapiens, UniProt P10635)
# Sequence (P10635 whole entry): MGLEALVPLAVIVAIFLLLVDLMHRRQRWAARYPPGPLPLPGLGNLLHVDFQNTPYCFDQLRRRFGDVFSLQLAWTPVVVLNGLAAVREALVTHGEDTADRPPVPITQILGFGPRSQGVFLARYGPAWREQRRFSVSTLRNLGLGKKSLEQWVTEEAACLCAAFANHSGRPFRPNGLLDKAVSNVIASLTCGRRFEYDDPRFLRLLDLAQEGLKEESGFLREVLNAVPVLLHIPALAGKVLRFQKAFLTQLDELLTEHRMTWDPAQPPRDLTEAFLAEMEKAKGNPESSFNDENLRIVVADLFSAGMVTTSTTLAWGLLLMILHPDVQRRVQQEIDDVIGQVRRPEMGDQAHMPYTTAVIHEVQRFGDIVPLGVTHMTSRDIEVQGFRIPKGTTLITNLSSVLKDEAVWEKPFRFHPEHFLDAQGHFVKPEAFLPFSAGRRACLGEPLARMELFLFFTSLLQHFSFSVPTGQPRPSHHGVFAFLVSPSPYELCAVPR
# Assay: Inhibition of CYP2D6 (unknown origin) using Luciferin-ME-EG as substrate at 10 uM preincubated with enzyme and substrate for 5 mins followed by addition of NADPH regeneration system and measured after 60 mins by luminescence method
# Format: ADME
# Details: not given
# How it was run: as §1
row,Structure (SMILES),IC50
1,COc1ncc2cc1NS(=O)(=O)c1cccc(c1)C(=O)NCc1cncc(c1)-c1ncnc3ccc-2cc13,> 30 µM
2,COc1ncc2cc1NS(=O)(=O)c1cccc(c1)C(=O)NCc1cccc(c1)-c1ncnc3ccc-2cc13,> 30 µM

# System: not listed separately
# Assay: Inhibition of PI3K/mTOR in human U2OS cells assessed as inhibition of AKT1 phosphorylation at Ser473 residue by C-ELISA
# Format: cell-based
# Details: not given
# How it was run: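 U2OS osteosarcoma cells grown in 0.1% FBS and serum-stimulated. Endogenous phospho-AKT1 Ser473 quantified by cell-based ELISA with chemiluminescent substrate. Signal plotted against inhibitor concentration and fitted to a sigmoid dose-response curve.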
row,Structure (SMILES),EC50
1,COc1ncc2cc1NS(=O)(=O)c1cccc(c1)C(=O)NCc1cncc(c1)-c1ncnc3ccc-2cc13,0.0206 µM
2,COc1ncc2cc1NS(=O)(=O)c1cccc(c1)C(=O)NCc1cccc(c1)-c1ncnc3ccc-2cc13,0.0479 µM

# System: not listed separately
# Assay: Tmax in BALB/c mouse at 10 mg/kg, po measured for 8 hrs
# Format: ADME, organism-based
# Details: in vivo
# How it was run: (§4)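 Dosing in BALB-C mice intravenously or orally, with plasma sampled over 8 h. Parameters (AUC, T1/2, Cl, Vd, Cmax, Tmax) come from a noncompartmental model. Units: AUC h.ng/ml, Vd L/Kg, Cmax ng/ml, Tmax h.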
row,Structure (SMILES),Tmax
1,COc1ncc2cc1NS(=O)(=O)c1cccc(c1)C(=O)NCc1cncc(c1)-c1ncnc3ccc-2cc13,9.6 min

# Biological target: T1, Cytochrome P450 1A2 (Homo sapiens, UniProt P05177)
# T1 sequence (P05177 whole entry): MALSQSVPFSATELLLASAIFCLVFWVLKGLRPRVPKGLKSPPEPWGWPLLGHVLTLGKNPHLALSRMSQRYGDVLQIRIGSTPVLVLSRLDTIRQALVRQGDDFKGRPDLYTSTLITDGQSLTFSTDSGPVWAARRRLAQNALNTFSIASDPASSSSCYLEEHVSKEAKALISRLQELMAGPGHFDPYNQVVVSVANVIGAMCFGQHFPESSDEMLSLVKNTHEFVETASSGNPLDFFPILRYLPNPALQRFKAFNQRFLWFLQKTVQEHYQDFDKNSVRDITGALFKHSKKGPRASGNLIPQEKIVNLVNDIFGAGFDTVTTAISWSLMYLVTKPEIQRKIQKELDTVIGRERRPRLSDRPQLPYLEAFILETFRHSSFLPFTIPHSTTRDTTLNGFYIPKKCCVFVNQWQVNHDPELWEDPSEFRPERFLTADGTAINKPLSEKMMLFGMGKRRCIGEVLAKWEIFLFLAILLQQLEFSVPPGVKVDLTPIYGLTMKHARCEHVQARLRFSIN
# Assay: Inhibition of CYP1A2 (unknown origin) using Luciferin-ME as substrate at 10 uM preincubated with enzyme and substrate for 5 mins followed by addition of NADPH regeneration system and measured after 60 mins by luminescence method
# Format: ADME
# Details: not given
# How it was run: as §1
row,Structure (SMILES),IC50
1,COc1ncc2cc1NS(=O)(=O)c1cccc(c1)C(=O)NCc1cncc(c1)-c1ncnc3ccc-2cc13,> 30 µM
2,COc1ncc2cc1NS(=O)(=O)c1cccc(c1)C(=O)NCc1cccc(c1)-c1ncnc3ccc-2cc13,> 30 µM

# System: not listed separately
# Assay: Metabolic stability in human liver microsomes assessed as parent compound remaining in presence of NADPH regenerating system at 0.5 uM measured after 15 mins by LC-MS/MS analysis
# Format: ADME, Microsome
# Details: read-out: Stabilty
# How it was run: as §2
row,Structure (SMILES),"remaining at 0.25 h, 0.5 µM"
1,COc1ncc2cc1NS(=O)(=O)c1cccc(c1)C(=O)NCc1cncc(c1)-c1ncnc3ccc-2cc13,80%
2,COc1ncc2cc1NS(=O)(=O)c1cccc(c1)C(=O)NCc1cccc(c1)-c1ncnc3ccc-2cc13,97%

# System: not listed separately
# Assay: Metabolic stability in mouse liver microsomes assessed as parent compound remaining in presence of NADPH regenerating system at 0.5 uM measured after 15 mins by LC-MS/MS analysis
# Format: ADME, Microsome
# Details: read-out: Stabilty
# How it was run: as §2
row,Structure (SMILES),"remaining at 0.25 h, 0.5 µM"
1,COc1ncc2cc1NS(=O)(=O)c1cccc(c1)C(=O)NCc1cncc(c1)-c1ncnc3ccc-2cc13,76%
2,COc1ncc2cc1NS(=O)(=O)c1cccc(c1)C(=O)NCc1cccc(c1)-c1ncnc3ccc-2cc13,74%

# System: not listed separately
# Assay: Half life in BALB/c mouse at 10 mg/kg, po measured for 8 hrs
# Format: ADME, organism-based
# Details: in vivo
# How it was run: as §3
row,Structure (SMILES),half-life
1,COc1ncc2cc1NS(=O)(=O)c1cccc(c1)C(=O)NCc1cncc(c1)-c1ncnc3ccc-2cc13,5.68 h

# Species: Homo sapiens
# Assay: Selectivity ratio of IC50 for recombinant human GST tagged mTOR (1360 to 2549 residues) expressed in baculovirus expression system to IC50 for human full length p110alpha (1 to 1068 residues) expressed in baculovirus-infected Sf21 cells
# Details: not given
# How it was run: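 mTOR activity measured by LanthaScreen assay. PI3K-α activity measured by ADP Hunter Plus (ADP accumulation, fluorescence ex 544/em 580 nm), normalized to no-compound control and fitted to a sigmoid dose-response curve. IC50s are the average of two independent experiments. Ratio is mTOR IC50 over PI3K-α IC50.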
row,Structure (SMILES),Ratio IC50
1,COc1ncc2cc1NS(=O)(=O)c1cccc(c1)C(=O)NCc1cncc(c1)-c1ncnc3ccc-2cc13,3.8

# Biological target: Voltage-gated inwardly rectifying potassium channel KCNH2 (Homo sapiens, UniProt Q12809)
# Sequence (Q12809 whole entry): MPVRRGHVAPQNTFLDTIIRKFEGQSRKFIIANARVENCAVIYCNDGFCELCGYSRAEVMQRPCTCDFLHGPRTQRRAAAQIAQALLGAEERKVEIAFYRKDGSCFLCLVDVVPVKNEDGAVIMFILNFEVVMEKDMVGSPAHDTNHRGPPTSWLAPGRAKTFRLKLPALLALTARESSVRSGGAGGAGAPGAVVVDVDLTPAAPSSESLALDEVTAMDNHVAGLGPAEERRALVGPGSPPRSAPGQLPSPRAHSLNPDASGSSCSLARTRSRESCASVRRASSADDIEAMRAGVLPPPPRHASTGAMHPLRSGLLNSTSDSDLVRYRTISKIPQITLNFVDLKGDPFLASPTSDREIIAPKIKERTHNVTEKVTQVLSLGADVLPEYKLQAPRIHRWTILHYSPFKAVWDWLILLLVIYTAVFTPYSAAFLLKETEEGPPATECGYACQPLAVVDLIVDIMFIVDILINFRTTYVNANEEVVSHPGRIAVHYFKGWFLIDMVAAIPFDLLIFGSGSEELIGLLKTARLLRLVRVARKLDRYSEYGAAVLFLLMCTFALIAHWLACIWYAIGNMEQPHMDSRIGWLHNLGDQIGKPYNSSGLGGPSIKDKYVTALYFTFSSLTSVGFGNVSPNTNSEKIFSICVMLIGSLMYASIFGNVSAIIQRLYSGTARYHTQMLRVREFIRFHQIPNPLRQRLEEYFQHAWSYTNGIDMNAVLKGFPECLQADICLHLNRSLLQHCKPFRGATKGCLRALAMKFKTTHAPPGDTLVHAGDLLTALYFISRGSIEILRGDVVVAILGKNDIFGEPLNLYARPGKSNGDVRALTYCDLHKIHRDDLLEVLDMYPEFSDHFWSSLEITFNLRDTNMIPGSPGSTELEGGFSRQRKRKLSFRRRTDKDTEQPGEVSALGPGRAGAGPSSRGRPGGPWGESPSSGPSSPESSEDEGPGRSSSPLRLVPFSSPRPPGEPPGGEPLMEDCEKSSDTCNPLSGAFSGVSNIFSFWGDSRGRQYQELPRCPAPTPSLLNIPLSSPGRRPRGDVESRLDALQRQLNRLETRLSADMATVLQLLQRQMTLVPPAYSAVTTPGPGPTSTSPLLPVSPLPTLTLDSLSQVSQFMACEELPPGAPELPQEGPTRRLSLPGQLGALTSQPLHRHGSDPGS
# Assay: Inhibition of human ERG by fluorescence polarization assay
# Details: not given
# How it was run: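 Predictor h-ERG membrane preparations (sonicated) incubated with test compound dilutions and fluorescent tracer (working 4X tracer at 4 nM) at room temperature for ≥1 h. Read-out by fluorescence polarization, ex 530/25, em 590/35.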
row,Structure (SMILES),IC50
1,COc1ncc2cc1NS(=O)(=O)c1cccc(c1)C(=O)NCc1cncc(c1)-c1ncnc3ccc-2cc13,> 30 µM
2,COc1ncc2cc1NS(=O)(=O)c1cccc(c1)C(=O)NCc1cccc(c1)-c1ncnc3ccc-2cc13,> 30 µM

# Biological target: Cytochrome P450 2C9 (Homo sapiens, UniProt P11712)
# Sequence (P11712 whole entry): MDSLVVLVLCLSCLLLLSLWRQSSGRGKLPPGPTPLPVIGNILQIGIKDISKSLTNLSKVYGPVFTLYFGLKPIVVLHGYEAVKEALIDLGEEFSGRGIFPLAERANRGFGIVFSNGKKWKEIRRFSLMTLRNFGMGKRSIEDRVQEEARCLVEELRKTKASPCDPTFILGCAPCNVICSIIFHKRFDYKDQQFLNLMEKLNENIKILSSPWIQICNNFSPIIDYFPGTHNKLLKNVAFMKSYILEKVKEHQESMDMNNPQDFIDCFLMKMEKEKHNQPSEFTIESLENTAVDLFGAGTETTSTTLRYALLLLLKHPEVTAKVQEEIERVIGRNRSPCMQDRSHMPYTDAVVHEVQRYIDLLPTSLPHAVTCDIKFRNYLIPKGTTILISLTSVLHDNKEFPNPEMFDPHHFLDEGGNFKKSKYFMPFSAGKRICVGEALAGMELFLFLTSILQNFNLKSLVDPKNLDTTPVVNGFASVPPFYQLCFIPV
# Assay: Inhibition of CYP2C9 (unknown origin) using Luciferin-H as substrate at 10 uM preincubated with enzyme and substrate for 5 mins followed by addition of NADPH regeneration system and measured after 60 mins by luminescence method
# Format: ADME
# Details: not given
# How it was run: as §1
row,Structure (SMILES),IC50
1,COc1ncc2cc1NS(=O)(=O)c1cccc(c1)C(=O)NCc1cncc(c1)-c1ncnc3ccc-2cc13,> 30 µM
2,COc1ncc2cc1NS(=O)(=O)c1cccc(c1)C(=O)NCc1cccc(c1)-c1ncnc3ccc-2cc13,> 30 µM

# System: not listed separately
# Assay: Clearance in BALB/c mouse at 5 mg/kg, iv measured for 8 hrs
# Format: ADME, organism-based
# Details: in vivo
# How it was run: as §3
row,Structure (SMILES),clearance
1,COc1ncc2cc1NS(=O)(=O)c1cccc(c1)C(=O)NCc1cncc(c1)-c1ncnc3ccc-2cc13,9 mL/min/kg

# System: not listed separately
# Assay: Plasma concentration in BALB/c mouse at 10 mg/kg, po measured for 8 hrs
# Format: ADME, organism-based
# Details: not given
# How it was run: as §4
row,Structure (SMILES),concentration at 8 h
1,COc1ncc2cc1NS(=O)(=O)c1cccc(c1)C(=O)NCc1cncc(c1)-c1ncnc3ccc-2cc13,424 ng/mL

# System: not listed separately
# Assay: Half life in BALB/c mouse at 5 mg/kg, iv measured for 8 hrs
# Format: ADME, organism-based
# Details: in vivo
# How it was run: as §3
row,Structure (SMILES),half-life
1,COc1ncc2cc1NS(=O)(=O)c1cccc(c1)C(=O)NCc1cncc(c1)-c1ncnc3ccc-2cc13,2.91 h

# System: not listed separately
# Assay: Volume of distribution in BALB/c mouse at 5 mg/kg, iv measured for 8 hrs
# Format: ADME, organism-based
# Details: in vivo
# How it was run: as §4
row,Structure (SMILES),Vd
1,COc1ncc2cc1NS(=O)(=O)c1cccc(c1)C(=O)NCc1cncc(c1)-c1ncnc3ccc-2cc13,0.59 L/kg

# Biological target: Phosphatidylinositol 4,5-bisphosphate 3-kinase catalytic subunit alpha isoform (Homo sapiens, UniProt P42336)
# Sequence (P42336 whole entry, the tested form may be a part, canonical isoform): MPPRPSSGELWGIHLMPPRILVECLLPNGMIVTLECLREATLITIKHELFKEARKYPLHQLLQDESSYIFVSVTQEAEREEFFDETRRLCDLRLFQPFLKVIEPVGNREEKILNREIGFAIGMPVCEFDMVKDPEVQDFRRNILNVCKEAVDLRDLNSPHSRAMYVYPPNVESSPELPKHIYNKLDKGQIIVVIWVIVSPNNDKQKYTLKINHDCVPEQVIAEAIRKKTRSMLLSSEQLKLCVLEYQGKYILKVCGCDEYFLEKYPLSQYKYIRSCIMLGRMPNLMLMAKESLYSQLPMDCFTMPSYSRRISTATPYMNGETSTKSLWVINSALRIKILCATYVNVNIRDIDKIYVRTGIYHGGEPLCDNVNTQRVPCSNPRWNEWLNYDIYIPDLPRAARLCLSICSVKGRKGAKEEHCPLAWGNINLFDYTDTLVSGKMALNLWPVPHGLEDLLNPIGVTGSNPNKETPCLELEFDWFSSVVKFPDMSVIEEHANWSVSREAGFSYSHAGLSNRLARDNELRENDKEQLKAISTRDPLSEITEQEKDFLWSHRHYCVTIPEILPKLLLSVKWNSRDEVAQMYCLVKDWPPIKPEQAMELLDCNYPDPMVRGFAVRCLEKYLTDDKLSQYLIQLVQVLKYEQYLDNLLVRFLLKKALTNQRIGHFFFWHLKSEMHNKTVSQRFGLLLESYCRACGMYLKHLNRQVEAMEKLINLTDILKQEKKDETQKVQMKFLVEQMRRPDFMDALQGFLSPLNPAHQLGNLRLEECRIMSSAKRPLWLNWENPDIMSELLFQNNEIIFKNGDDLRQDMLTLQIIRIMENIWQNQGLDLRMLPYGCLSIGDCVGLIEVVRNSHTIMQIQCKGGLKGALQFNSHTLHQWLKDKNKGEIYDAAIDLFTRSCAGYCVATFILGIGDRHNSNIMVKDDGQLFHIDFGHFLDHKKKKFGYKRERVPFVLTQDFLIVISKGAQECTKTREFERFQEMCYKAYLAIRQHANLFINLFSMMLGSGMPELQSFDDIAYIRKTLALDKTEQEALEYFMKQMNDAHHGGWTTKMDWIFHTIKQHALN
# Assay: Inhibition of human full length p110alpha (1 to 1068 residues) expressed in baculovirus-infected Sf21 cells by ADP-Hunter Plus assay
# Details: not given
row,Structure (SMILES),IC50
1,COc1ncc2cc1NS(=O)(=O)c1cccc(c1)C(=O)NCc1cncc(c1)-c1ncnc3ccc-2cc13,0.0013 µM
2,COc1ncc2cc1NS(=O)(=O)c1cccc(c1)C(=O)NCc1cccc(c1)-c1ncnc3ccc-2cc13,0.0025 µM

# System: not listed separately
# Assay: Oral bioavailability in BALB/c mouse at 10 mg/kg measured for 8 hrs
# Format: ADME, organism-based
# Details: in vivo
# How it was run: as §3
row,Structure (SMILES),bioavailability
1,COc1ncc2cc1NS(=O)(=O)c1cccc(c1)C(=O)NCc1cncc(c1)-c1ncnc3ccc-2cc13,47.6%
